Molecular target: 5-hydroxytryptamine receptor 2A (Rattus norvegicus, UniProt P14842)
Assay: Binding affinity to rat 5HT2A receptor

Sequence of 5-hydroxytryptamine receptor 2A (Rattus norvegicus, UniProt P14842) (P14842 whole entry): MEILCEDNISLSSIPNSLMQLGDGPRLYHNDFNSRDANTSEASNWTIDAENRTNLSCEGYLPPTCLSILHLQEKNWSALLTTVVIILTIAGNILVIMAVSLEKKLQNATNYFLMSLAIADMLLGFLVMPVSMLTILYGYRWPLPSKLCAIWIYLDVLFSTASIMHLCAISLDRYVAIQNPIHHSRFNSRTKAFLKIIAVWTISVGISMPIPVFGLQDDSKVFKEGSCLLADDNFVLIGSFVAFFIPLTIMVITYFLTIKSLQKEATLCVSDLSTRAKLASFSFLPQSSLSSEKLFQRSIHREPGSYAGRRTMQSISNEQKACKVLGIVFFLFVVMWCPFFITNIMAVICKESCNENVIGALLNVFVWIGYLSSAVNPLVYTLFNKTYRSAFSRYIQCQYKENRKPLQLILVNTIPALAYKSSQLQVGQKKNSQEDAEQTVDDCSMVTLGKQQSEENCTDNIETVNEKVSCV

Q: `CCC1(NC2=NCCNC(c3ccc(F)cc3F)=C2)CCCC1` was tested. Which IC50 did it give?
A: 2.3 nM

Molecular target: Voltage-gated inwardly rectifying potassium channel KCNH2 (Homo sapiens, UniProt Q12809)
Assay: Activity at HERG potassium channel
Type: functional

Sequence of Voltage-gated inwardly rectifying potassium channel KCNH2 (Q12809 whole entry): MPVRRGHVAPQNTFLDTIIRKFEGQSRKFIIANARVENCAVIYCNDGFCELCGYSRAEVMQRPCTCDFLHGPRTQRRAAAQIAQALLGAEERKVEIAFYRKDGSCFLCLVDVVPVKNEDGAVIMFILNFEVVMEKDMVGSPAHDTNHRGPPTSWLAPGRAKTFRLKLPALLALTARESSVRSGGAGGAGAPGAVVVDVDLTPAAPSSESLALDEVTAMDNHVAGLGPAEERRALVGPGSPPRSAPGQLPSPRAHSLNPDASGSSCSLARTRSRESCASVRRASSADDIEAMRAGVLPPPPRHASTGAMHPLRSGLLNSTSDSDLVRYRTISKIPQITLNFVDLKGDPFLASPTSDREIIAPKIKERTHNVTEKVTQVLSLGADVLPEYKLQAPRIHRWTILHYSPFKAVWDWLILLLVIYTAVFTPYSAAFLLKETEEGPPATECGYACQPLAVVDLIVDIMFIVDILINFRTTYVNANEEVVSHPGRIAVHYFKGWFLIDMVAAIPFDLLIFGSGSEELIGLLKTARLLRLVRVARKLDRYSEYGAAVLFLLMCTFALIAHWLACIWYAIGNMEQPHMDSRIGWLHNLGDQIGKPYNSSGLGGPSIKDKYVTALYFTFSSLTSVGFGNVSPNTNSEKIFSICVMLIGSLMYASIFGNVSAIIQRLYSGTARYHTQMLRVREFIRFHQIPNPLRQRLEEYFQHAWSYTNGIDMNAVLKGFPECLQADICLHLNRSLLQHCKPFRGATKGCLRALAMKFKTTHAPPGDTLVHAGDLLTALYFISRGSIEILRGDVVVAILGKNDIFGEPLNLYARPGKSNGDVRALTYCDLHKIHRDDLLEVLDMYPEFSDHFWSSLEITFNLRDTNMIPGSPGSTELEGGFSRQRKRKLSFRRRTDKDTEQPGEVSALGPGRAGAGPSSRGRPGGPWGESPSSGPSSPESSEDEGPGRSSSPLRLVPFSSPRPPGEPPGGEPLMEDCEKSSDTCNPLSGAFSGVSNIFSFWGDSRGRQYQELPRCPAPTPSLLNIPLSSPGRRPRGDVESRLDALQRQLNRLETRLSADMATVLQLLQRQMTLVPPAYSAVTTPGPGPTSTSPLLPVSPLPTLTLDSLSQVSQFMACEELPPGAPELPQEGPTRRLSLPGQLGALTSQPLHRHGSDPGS

Q: Which Activity does the source give for `CCC(C)(CC)NC1=NCCNC(c2ccc(F)cc2)=C1` here?
A: > 1000 nM

Q: `Cc1ccc(C2=CC(NC(C)(C)C)=NCCN2)c(C)c1` was tested. Which Activity did it give?
A: > 1000 nM

Q: How did the Activity turn out when `CC(C)(C)CNC1=NCCNC(c2ccccc2F)=C1` was run?
A: > 1000 nM

Q: Which Activity does the source give for `CC(C)(C)NC1=NCCNC(c2ccccc2)=C1` here?
A: > 1000 nM

Q: Which Activity does the source give for `CCC1(NC2=NCCNC(c3ccc(F)cc3F)=C2)CCCC1` here?
A: > 1000 nM

Q: With `CC(C)(C)NC1=NCCNC(c2cccc(C(F)(F)F)c2)=C1` as the molecule, how does the Activity read?
A: > 1000 nM

Q: How did the Activity turn out when `COc1ccc(C2=CC(NC(C)(C)C)=NCCN2)cc1` was run?
A: > 1000 nM

Q: `CCC1(NC2=NCCNC(c3ccccc3F)=C2)CCCC1` was tested. Which Activity did it give?
A: > 1000 nM

Q: `Cc1ccc(C2=CC(NC(C)(C)C)=NCCN2)cc1` was tested. Which Activity did it give?
A: > 1000 nM

Q: `CC(C)(C)NC1=NCCNC(c2ccccc2Cl)=C1` was tested. Which Activity did it give?
A: > 1000 nM

Q: For `CC(C)(C)NC1=NCCNC(c2ccc(C#N)cc2)=C1`, which Activity is on record?
A: > 1000 nM

Q: For `CCC(CC)(CC)NC1=NCCNC(c2ccc(F)cc2F)=C1`, which Activity is on record?
A: > 1000 nM

Q: With `Cc1ccc(C2=CC(N3CCOCC3)=NCCN2)cc1` as the molecule, how does the Activity read?
A: > 1000 nM

Q: Which Activity does the source give for `Cc1ccccc1C1=CC(NC(C)(C)C)=NCCN1` here?
A: > 1000 nM

Q: How did the Activity turn out when `CC(C)(NC1=NCCNC(c2ccc(F)cc2F)=C1)C1CCC1` was run?
A: > 1000 nM

Q: How did the Activity turn out when `CCC(C)(CC)NC1=NCCNC(c2ccc(C)cc2)=C1` was run?
A: > 1000 nM

Q: Which Activity does the source give for `CCN(CC)C1=NCCNC(c2ccccc2F)=C1` here?
A: > 1000 nM

Q: With `CC(C)(C)NC1=NCCNC(c2ccc(F)cc2F)=C1` as the molecule, how does the Activity read?
A: > 1000 nM

Q: For `CCC(C)(CC)NC1=NCCNC(c2ccccc2F)=C1`, which Activity is on record?
A: > 1000 nM

Q: Which Activity does the source give for `CCC1(NC2=NCCNC(c3ccc(F)cc3)=C2)CCCC1` here?
A: > 1000 nM

Q: For `CCN(CC)C1=NCCNC(c2ccc(C)cc2)=C1`, which Activity is on record?
A: > 1000 nM

Q: How did the Activity turn out when `CC(C)(Cc1ccccc1)NC1=NCCNC(c2ccccc2F)=C1` was run?
A: 270 nM

Q: How did the Activity turn out when `CC(C)(C)NC1=NCCNC(c2ccccc2F)=C1` was run?
A: > 1000 nM

Q: How did the Activity turn out when `CC(C)(C)NC1=NCCNC(c2ccc(F)cc2)=C1` was run?
A: > 1000 nM

Q: With `CC1(NC2=NCCNC(c3ccc(F)cc3)=C2)CCCCC1` as the molecule, how does the Activity read?
A: > 1000 nM

Q: For `Cc1ccc(C2=CC(N3CCNCC3)=NCCN2)cc1`, which Activity is on record?
A: > 1000 nM

Q: For `Cc1ccc(C2=CC(NC(C)(C)C)=NCCN2)c(F)c1`, which Activity is on record?
A: > 1000 nM

Q: Which Activity does the source give for `Cc1ccc(C2=CC(NC(C)(C)Cc3ccccc3)=NCCN2)cc1` here?
A: 300 nM

Molecular target: T1, 5-hydroxytryptamine receptor 2C (Homo sapiens, UniProt P28335)
T1 sequence (P28335 whole entry): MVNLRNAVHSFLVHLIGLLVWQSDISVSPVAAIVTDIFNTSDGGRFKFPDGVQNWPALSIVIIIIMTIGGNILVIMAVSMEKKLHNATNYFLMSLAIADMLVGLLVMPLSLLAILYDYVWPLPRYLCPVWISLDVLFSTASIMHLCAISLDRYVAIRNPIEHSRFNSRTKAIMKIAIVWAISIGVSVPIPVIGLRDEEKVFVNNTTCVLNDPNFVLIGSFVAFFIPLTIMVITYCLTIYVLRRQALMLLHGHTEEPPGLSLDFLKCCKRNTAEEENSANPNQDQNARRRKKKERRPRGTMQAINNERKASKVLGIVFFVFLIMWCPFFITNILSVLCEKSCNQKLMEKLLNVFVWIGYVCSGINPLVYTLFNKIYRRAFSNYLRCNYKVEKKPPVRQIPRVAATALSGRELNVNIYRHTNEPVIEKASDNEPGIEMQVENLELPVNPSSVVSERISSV
Assay: Binding affinity to 5HT2C receptor

Q: Which IC50 does the source give for `CCC(C)(CC)NC1=NCCNC(c2ccc(F)cc2)=C1` here?
A: 16 nM

Q: For `CC(C)(C)NC1=NCCNC(c2ccccc2)=C1`, which IC50 is on record?
A: 1050 nM

Q: How did the IC50 turn out when `CCC1(NC2=NCCNC(c3ccc(F)cc3F)=C2)CCCC1` was run?
A: 27 nM

Q: Which IC50 does the source give for `CCC(CC)(CC)NC1=NCCNC(c2ccc(F)cc2F)=C1` here?
A: 86 nM

Q: How did the IC50 turn out when `CCC(C)(CC)NC1=NCCNC(c2ccc(C)cc2)=C1` was run?
A: 75 nM

Q: For `CC(C)(C)NC1=NCCNC(c2ccc(F)cc2)=C1`, which IC50 is on record?
A: 637 nM

Molecular target: 5-hydroxytryptamine receptor 2A (Homo sapiens, UniProt P28223)
Sequence (P28223 whole entry): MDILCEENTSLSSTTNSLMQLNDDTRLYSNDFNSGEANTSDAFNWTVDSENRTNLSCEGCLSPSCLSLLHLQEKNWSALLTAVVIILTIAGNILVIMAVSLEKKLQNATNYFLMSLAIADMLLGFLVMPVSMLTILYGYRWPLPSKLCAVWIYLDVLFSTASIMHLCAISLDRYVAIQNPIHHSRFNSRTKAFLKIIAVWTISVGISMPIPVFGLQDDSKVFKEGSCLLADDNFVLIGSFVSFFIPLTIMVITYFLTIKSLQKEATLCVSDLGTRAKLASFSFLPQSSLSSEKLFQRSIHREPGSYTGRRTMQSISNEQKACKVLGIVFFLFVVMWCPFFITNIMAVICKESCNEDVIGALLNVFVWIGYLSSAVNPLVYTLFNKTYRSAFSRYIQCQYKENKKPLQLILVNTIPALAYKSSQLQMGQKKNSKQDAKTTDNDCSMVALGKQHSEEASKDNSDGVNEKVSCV
Assay: Displacement of [3H]ketanserin from human 5HT2A receptor expressed in CHOK1 cells
Type: cell-based, CHO-K1
Outline: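 Membranes from confluent CHO K1 cells expressing human 5-HT2A were incubated with [3H]ketanserin (76 Ci/mmol) for 15 min at 37 °C with shaking at 180 rpm. Buffer was 50 mM Tris pH 7.7, 0.1% ascorbate, pargyline, MgSO4 and 0.5 mM EDTA. Bound and free ligand were separated by GF/B filtration and the filters counted. Mianserin defined non-specific binding. Five-point log titrations were fitted with a four-parameter curve to give IC50 and Ki.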

Q: Which IC50 does the source give for `CCC(C)(CC)NC1=NCCNC(c2ccc(F)cc2)=C1` here?
A: 1.5 nM

Q: Which IC50 does the source give for `Cc1ccc(C2=CC(NC(C)(C)C)=NCCN2)c(C)c1` here?
A: 71 nM

Q: With `CC(C)(C)CNC1=NCCNC(c2ccccc2F)=C1` as the molecule, how does the IC50 read?
A: 1520 nM

Q: With `CC(C)(C)NC1=NCCNC(c2ccccc2)=C1` as the molecule, how does the IC50 read?
A: 35 nM

Q: For `CCC1(NC2=NCCNC(c3ccc(F)cc3F)=C2)CCCC1`, which IC50 is on record?
A: 1.1 nM

Q: How did the IC50 turn out when `CC(C)(C)NC1=NCCNC(c2cccc(C(F)(F)F)c2)=C1` was run?
A: 514 nM

Q: How did the IC50 turn out when `COc1ccc(C2=CC(NC(C)(C)C)=NCCN2)cc1` was run?
A: 534 nM

Q: `CCC1(NC2=NCCNC(c3ccccc3F)=C2)CCCC1` was tested. Which IC50 did it give?
A: 3.6 nM

Q: `Cc1ccc(C2=CC(NC(C)(C)C)=NCCN2)cc1` was tested. Which IC50 did it give?
A: 11 nM

Q: How did the IC50 turn out when `CC(C)(C)NC1=NCCNC(c2ccccc2Cl)=C1` was run?
A: 76 nM

Q: For `CC(C)(C)NC1=NCCNC(c2ccc(C#N)cc2)=C1`, which IC50 is on record?
A: 2800 nM

Q: For `CCC(CC)(CC)NC1=NCCNC(c2ccc(F)cc2F)=C1`, which IC50 is on record?
A: 3.7 nM

Q: With `Cc1ccc(C2=CC(N3CCOCC3)=NCCN2)cc1` as the molecule, how does the IC50 read?
A: > 1000 nM

Q: `Cc1ccccc1C1=CC(NC(C)(C)C)=NCCN1` was tested. Which IC50 did it give?
A: 112 nM

Q: `CC(C)(NC1=NCCNC(c2ccc(F)cc2F)=C1)C1CCC1` was tested. Which IC50 did it give?
A: 1.4 nM

Q: For `CCC(C)(CC)NC1=NCCNC(c2ccc(C)cc2)=C1`, which IC50 is on record?
A: 14.9 nM

Q: With `CCN(CC)C1=NCCNC(c2ccccc2F)=C1` as the molecule, how does the IC50 read?
A: > 1000 nM

Q: How did the IC50 turn out when `CC(C)(C)NC1=NCCNC(c2ccc(F)cc2F)=C1` was run?
A: 11 nM

Q: With `CCC(C)(CC)NC1=NCCNC(c2ccccc2F)=C1` as the molecule, how does the IC50 read?
A: 4.5 nM

Q: For `CCC1(NC2=NCCNC(c3ccc(F)cc3)=C2)CCCC1`, which IC50 is on record?
A: 0.8 nM

Q: With `CCN(CC)C1=NCCNC(c2ccc(C)cc2)=C1` as the molecule, how does the IC50 read?
A: > 1000 nM

Q: With `CC(C)(Cc1ccccc1)NC1=NCCNC(c2ccccc2F)=C1` as the molecule, how does the IC50 read?
A: 3.8 nM

Q: How did the IC50 turn out when `CC(C)(C)NC1=NCCNC(c2ccccc2F)=C1` was run?
A: 18 nM

Q: `CC(C)(C)NC1=NCCNC(c2ccc(F)cc2)=C1` was tested. Which IC50 did it give?
A: 21 nM

Q: For `CC1(NC2=NCCNC(c3ccc(F)cc3)=C2)CCCCC1`, which IC50 is on record?
A: 1.6 nM

Q: `Cc1ccc(C2=CC(N3CCNCC3)=NCCN2)cc1` was tested. Which IC50 did it give?
A: > 1000 nM

Q: For `Cc1ccc(C2=CC(NC(C)(C)C)=NCCN2)c(F)c1`, which IC50 is on record?
A: 14 nM

Q: `Cc1ccc(C2=CC(NC(C)(C)Cc3ccccc3)=NCCN2)cc1` was tested. Which IC50 did it give?
A: 2.4 nM
